# Most compounds without a hit are left out; they make up all but 2.6% or so of the library.
# PG9 Ab binder: PG9 antibody binding by small molecule. inhibition, % at 6.7 µM. actives 0.43% (n = 360,000). TR-FRET gp120-PG9 antibody binding. AID 624416; in the data active = inhibition above about 8.5%
# rCAG binder: molecules binding r(CAG) RNA repeats. actives 1.3% (n = 370,000). r(CAG) RNA repeat, TO-PRO-1 dye displacement fluorescence. inhibition, % at 3 µM;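 active = inhibition above the plate cutoff, the mean of all test compounds on that plate plus 3 SD, cut at about 35% in these data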;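 note: 0% = DMSO alone and 100% = 100 µM mitoxantrone as full dye displacement; higher means more dye released from RNA so lower well fluorescence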
# NR2E3 ag-1: activates human NR2E3 receptor; Q9Y5X4; CHO-S Gal4-NCOR/VP16-NR2E3 two-hybrid, luciferase; actives 0.35% (n = 360,000); inhibition of corepressor binding, % at 3.98 µM;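 active = inhibition above the mean of all tested compounds plus 3 SD, cut at about 70% in these data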;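 note: 0% = DMSO with NR2E3 transfected cells and 100% = cells lacking NR2E3 construct; higher means lower luciferase signal from less NR2E3 corepressor binding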
# Target sequence (Q9Y5X4 whole entry, looked up, the tested form may be a part): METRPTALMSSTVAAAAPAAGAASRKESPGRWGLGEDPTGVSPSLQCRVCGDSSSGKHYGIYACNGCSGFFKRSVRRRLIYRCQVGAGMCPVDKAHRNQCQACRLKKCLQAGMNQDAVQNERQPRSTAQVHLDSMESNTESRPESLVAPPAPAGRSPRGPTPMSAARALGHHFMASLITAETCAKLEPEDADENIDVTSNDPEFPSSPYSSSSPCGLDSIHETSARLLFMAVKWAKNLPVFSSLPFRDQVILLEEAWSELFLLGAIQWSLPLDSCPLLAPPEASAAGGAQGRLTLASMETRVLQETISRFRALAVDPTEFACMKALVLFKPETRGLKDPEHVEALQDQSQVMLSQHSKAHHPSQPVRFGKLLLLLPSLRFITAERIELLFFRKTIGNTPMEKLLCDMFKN
# NR2E3 ag-2: activates human photoreceptor nuclear receptor NR2E3; actives 0.12% (n = 320,000); AID 2300; Q9Y5X4; GST-NR2E3/biotin-RetCOR TR-FRET, 1536-well; inhibition of corepressor binding, % at 4.78 µM;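 active = percent inhibition above the cutoff of mean plus 3 SD of all tested compounds, set per screening campaign, cut at about 20% in these data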;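 note: 0% = DMSO wells and 100% = biotin wells as full block of FRET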
#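 Test system – NR2E3–RetCOR corepressor complex · Quantity – NR2E3 fusion 1.35 nM · Buffer or medium – Tris pH 7.5 · Incubation – Compound–protein incubation for 5 h at 4 °C · Technique – TR-FRET, Eu(K)-anti-GST donor, streptavidin-D2 acceptor, ex 340, em 617/671 nm · Evaluation – percent inhibition of 671/617 nm emission ratio versus biotin and DMSO controls · Plate – 1536-well format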
# Rev-erbA mod: modulators of human Rev-erb alpha DNA binding; Rev-erbα–FITC-DNA binding, fluorescence polarization, 90 min; activity, % at 10 µM; AID 1259318; P20393; actives 0.79% (n = 370,000);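 active = activity above about 14%, limit read from the data; passing the limit was not always enough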;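 note: 0% = DMSO wells with 35 nM protein and 100% = DMSO wells with 750 nM protein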
# NR2E3 ag conf: NR2E3 agonism confirmed in two-hybrid assay; shares compounds with NR2E3 ag-1; CHO-S mammalian two-hybrid NR2E3-NCOR, luciferase luminescence; inhibition, % at 3.98 µM; actives 51% (n = 2,300); AID 624378;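 active = average inhibition above a cutoff equal to the mean inhibition of all tested compounds plus one SD, cut at about 70% in these data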;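 note: 0% = DMSO in NR2E3 cells and 100% = DMSO in cells lacking NR2E3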
# VP16 counter: reduces GAL4-VP16 reporter signal in NR2E3 counterscreen; shares compounds with NR2E3 ag-1; CHO-S GAL4-VP16 luciferase reporter, luminescence; inhibition, % at 3.98 µM; actives 29% (n = 2,300); AID 624379;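 active = mean inhibition above a cutoff equal to the average over all tested compounds plus one standard deviation, cut at about 70% in these data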;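 note: luciferase from a UAS reporter driven by GAL4-VP16 transactivation; 0% = DMSO with VP16-transfected cells and 100% = DMSO with cells lacking VP16; higher means less reporter light so more repression of VP16 activity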
# * marks the source's active call; other numbers are inactive results; x = not tested or not shown.
SMILES,PG9 Ab binder,rCAG binder,NR2E3 ag-1,NR2E3 ag-2,Rev-erbA mod,NR2E3 ag conf,VP16 counter
Cc1nc(C)c(-c2csc(Nc3ccc(S(N)(=O)=O)cc3)n2)s1,-1,5,10,x,2,x,x
CC(=O)Nc1ccc(S(=O)(=O)NCCSCc2c(Cl)cccc2Cl)cc1,1,2,62,1,-4,71*,58
COC(=O)c1cccc(Nc2cc(C)nc(-c3ccccc3O)n2)c1,0,7,7,-1,12,x,x
COc1ccc(N=C(NN)c2ccc3ccccc3n2)cc1,-2,6,69,0,-1,-81,-95
Cc1cc(Cn2nnc3ccccc32)c(O)c(C(C)(C)C)c1,0,-2,80*,2,-2,19,35
CC[C@@H]1OC(=O)C[C@@H](O)[C@H](C)[C@@H](O[C@@H]2O[C@H](C)[C@@H](O)[C@H](N(C)C)[C@H]2O)[C@@H](CCN2C[C@H](C)C[C@H](C)C2)C[C@@H](C)C(=O)/C=C/C(C)=C\[C@@H]1CO[C@@H]1O[C@H](C)[C@@H](O)[C@@H](OC)[C@H]1OC,x,x,x,x,-5,x,x
CS(=O)(=O)c1ccccc1C(=O)N1CCN(S(=O)(=O)c2ccc(C3CCCCC3)cc2)CC1,1,-1,49,x,-4,33,37
CC(=O)N1c2ccc(S(=O)(=O)N3CCC(C(=O)N4CCN(c5cc(Cl)ccc5C)CC4)CC3)cc2CC1C (stereo not given),-1,13,87*,3,4,90*,78*
COc1ccc(/C=C2\SC(=N)N(c3nccs3)C2=O)cc1OC,-4,27,74*,2,-6,24,25
COc1ccccc1C(=O)N(CCC1CCCN1C)c1nc2ccccc2s1 (stereo not given),-1,-5,65,8,0,30,-10
CC(CCC(=O)O)[C@H]1CCC2C3C(=O)C[C@@H]4CC(=O)CC[C@]4(C)C3CC(=O)[C@@]21C (stereo not given in full),x,x,x,x,3,x,x
S=C(NCc1ccc(Cl)cc1)Nc1ccncc1,0,3,100*,1,2,84*,81*
O=C(NC(=O)N1CCN(c2ccccc2)CC1)c1ccc(Cl)cc1,-3,-4,-39,-4,0,x,x
CCc1cc(Cl)c(OC)c(C(=O)NC[C@H]2CCCN2CC)c1O,x,x,x,x,5,x,x
Clc1ccccc1NN(Cc1ccccn1)c1ccccc1Cl,1,1,-12,x,2,x,x
O=C(C1=C(O)C(=O)N(CCN2CCOCC2)C1c1ccco1)c1cc2ccccc2o1 (stereo not given),4,8,-10,14,4,x,x
O=C1NC(=Nc2ccc(O)cc2)S/C1=C/c1ccco1,-7,12,-62,-3,-3,x,x
CCN(CC(=O)NCc1ccc(Cl)cc1)C(=O)c1cc(S(=O)(=O)N2CCOCC2)ccc1C,-1,4,-4,x,0,x,x
Nc1ccc(S(=O)(=O)NNC(=O)C(=O)NNc2ccccc2)cc1,-1,1,61,7,-5,51,30
CN1OC[C@@H]2CN[C@H](c3ccc(-c4cc5ccccc5o4)cc3)C[C@@H]21,x,x,92*,x,x,79*,68
CN[C@@H]1C(OC2[C@H](O[C@H]3[C@H](O)[C@@H](O)[C@H](N=C(N)N)[C@@H](O)[C@@H]3N=C(N)N)O[C@H](C)[C@]2(O)CO)O[C@@H](CO)C(O)C1O (stereo not given in full),x,x,x,x,-2,x,x
O=C(CCCN1C(=O)/C(=C/c2ccccc2Cl)SC1=S)NNC(=O)c1ccncc1,0,9,56,4,3,-45,54
O=c1cc(N2CCN(c3ccccc3)CC2)[nH]c(=O)n1C1CCCCC1,1,4,54,0,-5,92*,19
Cc1cccc(NC(=S)N/N=C(\c2ccccc2)C(C)C)c1,1,2,65,4,-1,20,-50
COc1ccc(-c2cc(=O)oc3cc(OCc4nn[nH]n4)ccc23)cc1,-1,26,3,0,3,x,x
SMILES,PG9 Ab binder,rCAG binder,NR2E3 ag-1,NR2E3 ag-2,Rev-erbA mod,NR2E3 ag conf,VP16 counter
COc1cc(/C=N/NC(=O)c2[nH]nc3c2CCc2ccccc2-3)ccc1O,0,8,48,2,2,8,-16
O=C(CCCN1C(=O)/C(=C/c2ccccc2Cl)SC1=S)NCCCN1CCOCC1,-3,-3,78*,2,-7,-18,63
COc1cccc(C(C)(O)c2nc(-c3cc4ccccc4o3)cs2)c1 (stereo not given),-3,0,79*,x,4,93*,72*
NC(=O)c1c(-c2ccc(Cl)cc2Cl)csc1NC(=O)Cc1ccccc1,-3,0,56,-3,2,64,62
CCOC(=O)CC1CCCCN1C(=O)c1cc(COc2cccc3cnccc23)on1 (stereo not given),-3,-7,101*,-2,-3,91*,88*
COc1ccc(S(N)(=O)=O)cc1C(=O)OCCCC(=O)c1ccccc1,1,4,8,2,-7,x,x
CN(Cc1nccs1)C(=O)c1cc(COc2cccc3cnccc23)on1,0,-4,94*,-2,5,81*,76*
CCC(Cc1ccccc1)NS(=O)(=O)c1ccc2c(c1)NC(=O)C(C)S2 (stereo not given),1,-3,49,4,-3,62,50
CC1(C(=O)Nc2cccc(OC(F)(F)F)c2)Cc2c(-c3ccc4c(c3)OCO4)ccnc2O1 (stereo not given),0,4,2,x,4,x,x
Cc1ccc(S(=O)(=O)N2CC(O)CC2C(=O)O)cc1 (stereo not given),0,4,-42,2,-1,x,x
CCOc1ccc(/C=C2\SC(=S)N(C(C(=O)O)c3ccccc3)C2=O)cc1OC (stereo not given),-1,14,-9,-12,6,x,x
CCOC(=O)c1cc(OC(=O)c2ccccc2)n(-c2ccccc2)n1,-1,29,11,-1,2,x,x
Cc1ccnc(NC(=O)CSc2cc(=O)n(C)c3ccccc23)c1,-1,-2,67,-2,0,89*,20
O=C(CSc1nnnn1-c1ccc(O)cc1)Nc1ccc(N2CCOCC2)c(Cl)c1,-3,4,98*,3,5,98*,32
COC(=O)C1CCCCN1C(=O)c1cc(COc2cccc3cnccc23)on1 (stereo not given),-1,-7,102*,3,1,95*,88*
Cc1cc(C)cc(NC(=O)c2ccc([N+](=O)[O-])o2)c1,0,-1,84*,x,2,51,41
O=C(c1ccc(CSc2nc3ccncc3[nH]2)cc1)N1CCN(c2cccc(Cl)c2)CC1,0,7,88*,2,-1,98*,69
CCn1nc(NS(=O)(=O)c2cccc3nonc23)c2cc3ccc(C)cc3nc21,x,x,-12,-4,x,x,x
